SR-BI DiI-HDL act – activators of SR-BI mediated HDL lipid uptake; CHO ldlA[mSR-BI] cells, DiI-HDL uptake fluorescence, 3 h; 100 = double the neutral-control signal; activation, % at 12.5 µM; actives 0.096% (n = 320,000);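 active means mean replicate activation of at least 60% and every replicate at or above 60%; inconclusive means mean or all-replicate condition met, but not both; inactive means mean below 60% and not all replicates reaching 60%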;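 further: 0% = median plate neutral-control signal and 100% = twice that signal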
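Test system: SR-BI-overexpressing, LDLR-lacking CHO cells; Also added: labelled HDL, 10 µg/mL; Measured by: bottom-read cell fluorescence after medium removal, ex 550/em 595 nm; Timing: 3 h uptake period with compound, 37 °C; Buffer or medium: F12, 0.5% BSA, 25 mM HEPES; Doses: single compound concentration, delivered by pin transfer.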
Neddyl block – blocks human cullin neddylation; TR-FRET cullin neddylation, biochemical; inhibition, % at 25 µM; actives 0.58% (n = 360,000); P61081+Q13564; in the data active means inhibition above about 36%
SR-BI HDL uptake – inhibitors of mouse SR-BI mediated HDL lipid uptake; actives 0.96% (n = 320,000); ldlA[mSR-BI] CHO cells, DiI-HDL uptake fluorescence, 3 h; inhibition, % at 12.5 µM; Q61009;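 active means mean replicate inhibition of at least 70% and a set share of replicates each scoring 70 or more; inconclusive means meets just one of the two criteria; inactive means fails both criteria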;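 further: 0% = median of neutral control wells and 100% = median of positive control wells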
Target sequence (Q61009 whole entry, looked up): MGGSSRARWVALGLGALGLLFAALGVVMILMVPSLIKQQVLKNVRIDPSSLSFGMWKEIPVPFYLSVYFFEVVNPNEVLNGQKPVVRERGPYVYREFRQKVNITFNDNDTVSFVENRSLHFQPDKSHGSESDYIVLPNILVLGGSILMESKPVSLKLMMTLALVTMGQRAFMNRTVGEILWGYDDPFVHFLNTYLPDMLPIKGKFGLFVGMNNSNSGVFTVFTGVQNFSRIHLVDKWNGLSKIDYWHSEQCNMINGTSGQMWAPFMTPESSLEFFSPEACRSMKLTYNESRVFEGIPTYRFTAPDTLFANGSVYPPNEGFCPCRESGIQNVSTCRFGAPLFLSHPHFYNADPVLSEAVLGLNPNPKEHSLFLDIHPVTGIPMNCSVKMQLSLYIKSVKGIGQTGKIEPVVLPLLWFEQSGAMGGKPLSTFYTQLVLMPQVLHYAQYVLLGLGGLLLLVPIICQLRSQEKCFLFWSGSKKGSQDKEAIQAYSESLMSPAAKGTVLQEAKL
UBC13 inh – inhibitors of human UBC13 polyubiquitin chain formation; inhibition, % at 20 µM; AID 485273; actives 0.47% (n = 330,000); TR-FRET; in the data active means inhibition above about 45%, passing the limit was not always enough; inconclusive means no clear call, values can overlap the other calls
DiI quencher – counter-screen for SR-BI lipid transfer inhibitors: DiI fluorescence quenchers; shares compounds with SR-BI HDL uptake; cell-free DiI-HDL fluorescence quenching, 30 min; AC50, µM (titrated, usually from 35 µM), for inactives: at the top dose activity change, negative = quenching; actives 20% (n = 470);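 active means quenching, a falling signal, with AC50 below a set limit tied to the top valid dose, actives reach about 32 µM in these data; inconclusive means no clear call, values can overlap the other calls; inactive means rising signal, and the rest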
Numbers without * were called inactive; ? = inconclusive; nt = no result shown; ! = not active in a repeat. Rows were chosen to be rich in hits. Some 1.9% of all compounds tested hit in one or more screens of this group.

SMILES	SR-BI DiI-HDL act	Neddyl block	SR-BI HDL uptake	UBC13 inh	DiI quencher
O=C(Nc1ccc(C(=O)N2CCCC2)cc1)C1CCC1	13	-5	-13	nt	nt
COC(=O)[C@]1(CC(C)C)N[C@H](c2ccc(-c3cccc(Cl)c3)cc2)[C@@H]2C(=O)N(C)C(=O)[C@@H]21	-74	-22	74*	4	-1%
Cc1cccc(NC(=O)N2C3CCCC2CC(NC(=O)C(C)(C)C)C3)c1 (stereo not given)	-76	-6	76*	-13	-2%
COc1ccc(C2/C=C\CN(S(=O)(=O)c3ccc(-c4ccccc4)cc3)CC(=O)N2Cc2ccc(F)cc2)cc1 (stereo not given)	-81	-18	81*	-2	-5%
O=C(NNC(=O)c1cc(Br)ccc1O)c1csc(N2CCOCC2)n1	-128	-5	128*	33	1µM*
CC(=O)Nc1ccc(S(=O)(=O)N2CCC(C(=O)NCCC(=O)NCc3ccccc3)CC2)cc1	-119	-1	119*	-8	-3%
CN(C(=O)c1ccc2c(c1)CCN2S(C)(=O)=O)c1ccccc1	-20	-4	20	5	-2%
Cc1nc2nc(SCC(=O)NCCCN3CCCCC3)nn2c(C)c1Cc1ccccc1	nt	7	nt	4	nt
COc1ccc(-c2csc(C(O)c3ccc(F)c(F)c3)n2)cc1 (stereo not given)	nt	-6	nt	nt	nt
COc1ccc(-n2sc3c(c2=S)-c2cc(OC)ccc2NC3(C)C)cc1	-108	-8	108*	-2	2.5µM*
Cc1c(NC(=O)c2nn3c(C(F)(F)F)cc(-c4ccccc4)nc3c2Cl)c(=O)n(-c2ccccc2)n1C	-29	-18	29	-2	nt
O=C1NC(Cc2ccccc2)c2nc3cc(F)ccc3c(=O)n2-c2ccccc21 (stereo not given)	nt	nt	nt	16	nt
CCC(C)n1ncn(-c2ccc(N3CCN(c4ccc(OCC5COC(Cn6cncn6)(c6ccc(Cl)cc6Cl)O5)cc4)CC3)cc2)c1=O (stereo not given)	-83	1	83*!	-14	-11%
CC(C)CCNC(=O)CN1N=C(c2ccc(Cl)cc2)CCC1=O	36	0	-36	2	nt
COc1ccc(N2CCN(C(=O)c3cc(=O)[nH]c4ccccc34)CC2)cc1	-52	-3	52	-4	-7%
COc1cc(NC(=O)CSc2nnc(-c3cc(C)on3)o2)cc(OC)c1	-1	3	1	1	nt
COc1ccccc1/C=N/NC(=O)c1ccc(Br)cc1	-45	0	45	0	nt
CC1CC(=O)Nc2ccccc2N1C(=O)CSc1ccc2ccccc2n1 (stereo not given)	14	-31	-14	0	nt
CCOc1ccccc1NC(=O)c1ccc2[nH]c(C)c(C)c2c1	nt	-39	nt	-3	nt
O=C(N/N=C/c1ccc([N+](=O)[O-])cc1)c1ccccc1OCc1ccccc1	3	-7	-3	-11	nt
COc1ccccc1NS(=O)(=O)c1cccc(C(=O)NNC(=O)c2ccc(O)c(Cl)c2)c1	-12	5	12	0	nt
COc1ccc(C2c3sc(=O)[nH]c3SC3C4CCC(C4)C23)cc1OC (stereo not given)	-72	-5	?	-2	-9%
Cc1ccccc1NC(=O)NCC1CCN(c2ccc(S(=O)(=O)N3CCOCC3)cc2)CC1	-82	13	82*	3	-2%
CCOC(=O)C(=O)NC1CC=CCC1c1ccc2c(c1)OCO2 (stereo not given)	27	-6	-27	nt	nt
O=C(C[C@@H]1C/C=C\C[C@H](NC(=O)OCC2c3ccccc3-c3ccccc32)C(=O)O[C@H](c2ccccc2)CNC1=O)NCCO	-36	-17	36	14	-10%
N#Cc1ccc(CN2CCN(C(=O)c3ccc(S(=O)(=O)NCc4ccco4)cc3)CC2)cc1	-72	7	?	-14	0%
O=C(Nc1ccc(-c2nc3ccccc3o2)cc1)c1cc(-n2cnnc2)ccc1Cl	-73	19	?	11	8%
Cc1ccc(OCc2cc(C(=O)N3CCCC(O)C3)no2)cn1 (stereo not given)	3	8	-3	5	0%
